B1: tRNA (parent)
chain: GUUCCGUUGGCGUAAUGGUAACGCGUCUCCCUCCUAAGGAGAAGACUGCGGGUUCGAGUCCCGUACGGAACG

Variants of: B1
Assay: yeast fitness, log relative to wild type (ln ratio); higher = fitter; tRNA-Arg(CCU), competitive growth, 37 C, 1 M NaCl
In short: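 Variants were counted by 125 bp paired-end Illumina sequencing after pools of a combinatorial tRNA-Arg(CCU) library, held on a HIS3 centromeric plasmid in BY4742 lacking the chromosomal gene, grew ~6.5 generations (~26.5 h) in SC-HIS 1M NaCl at 37 °C. Each genotype's fitness is the natural log of its generations relative to the wild type's. Generations were OD-scaled log2 output/input frequencies, inverse-variance weighted over replicates.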

Variant	yeast fitness (ln)
U2C G6A C27U A43C C46U A70U	-0.0327
G1A G6U C27U C46U C66U C71U	-0.297
U2C G6U A43C C46U C66A A70G	0.0031
G1A U2G G6A C27U A43C C46U C66A C71U	-0.323
G1A G6U C27U A43C C46U C66U C71U	-0.364
U2C G6U C27U A43C C46U C66A A69G A70U C71U	-0.26
G1A U2C C66U A70G C71U	0.00307
U2G G6U C27U A43C C46U C66U A69G A70U	-0.374
U2C G6U A43C	-0.0574
U2C C27U A43C C66A A69G A70G C71U	-0.328
G1A G6U A43C A70G	-0.21
G1A C27U C46U C66U C71U	-0.454
G6A C27U C46U C66A C71U	-0.148
U2C C46U C66U A70U C71U	-0.155
U2G G6A C27U C66A A70U C71U	-0.244
G6A C46U C66U A70U	-0.00103
G6U C27U A43C C66A A70G C71U	-0.217
U2G G6U C46U A69G A70U C71U	-0.311
G1A U2G G6U C27U C71U	-0.358
C27U A43C C46U C66A A70G C71U	-0.101
G1A U2C G6A A43C C46U C66U A70G C71U	-0.015
G1A U2G C27U A43C C46U C66U A70G	-0.172
G6U C66A	0.000896
G1A C27U C66A	-0.123

Variant	yeast fitness (ln)
C27U C66A A69G A70U	-0.15
G1A U2G A43C C46U A70U	-0.163
U2C C27U C46U C66U A70U C71U	-0.199
U2C G6U C27U C46U A70G C71U	-0.359
U2G G6U C27U A43C C46U C66A A69G C71U	-0.352
U2C G6A C46U A69G C71U	-0.107
C27U A43C C46U C66U A70U	-0.109
G1A A43C A69G A70G C71U	-0.353
G6U C27U C46U A69G A70U	-0.292
U2G G6U C46U C66A A69G A70U	0.00778
G1A U2G G6U C27U A43C C66A	-0.171
G1A U2G G6U A43C C46U A69G A70U C71U	-0.398
C27U C46U A69G A70G C71U	-0.298
U2C C66A A69G A70G C71U	-0.105
G6A A43C C46U A70U	-0.117
G1A U2G G6A C46U C66A A70U	-0.189
U2G C27U C46U C66U C71U	-0.214
G1A G6A C27U C46U C66U A69G A70U C71U	-0.436
G1A U2G G6U A43C C46U C66U A70G C71U	-0.418
G1A A70G C71U	-0.0244
G6A C27U A43C C46U A69G A70U C71U	-0.441
G6U C27U A43C C66A A70U C71U	-0.477
U2G C27U C46U C66A	-0.0734
G1A G6A C27U A43C C46U C66A A69G A70G C71U	-0.302

Variant	yeast fitness (ln)
G1A G6A C27U A43C C46U C66U A69G A70G C71U	-0.324
C27U C46U A69G A70U	-0.209
U2G C27U A43C C46U C66U A69G A70G C71U	-0.249
G6U C27U A43C C46U C66A A69G A70U C71U	-0.611
U2G G6U C27U A43C C66U A69G A70U	-0.466
G6U C27U A43C C66A A69G A70U	-0.282
U2G C46U A69G A70G C71U	-0.184
G1A U2G A43C A70G C71U	-0.207
G1A G6U C27U A43C C66A A70U	-0.264
A43C C46U A70U	-0.00645
G1A G6A C27U A43C A70G C71U	-0.351
U2G G6A C27U A43C C66U A69G C71U	-0.35
C27U A43C C46U A70U	-0.0673
G1A U2G C27U C46U A69G A70G C71U	-0.292
U2G G6A A43C C46U C66U A69G A70G C71U	-0.229
U2C G6A A43C A69G A70G	-0.0768
U2C G6U C46U C66U A69G A70U	-0.0758
U2C G6U C66U C71U	-0.139
G1A G6U A43C C46U A69G A70G C71U	-0.321
G1A G6U C66A A69G A70U C71U	-0.432
U2G G6A C27U C46U A70U C71U	-0.143
U2G C27U A43C C46U C66A A69G A70U	-0.175
A43C C46U A69G A70G C71U	-0.0835
G1A U2G C27U C46U C66A A70U C71U	-0.185

Variant	yeast fitness (ln)
U2C G6A C27U A43C C46U C66U A69G A70U	-0.173
G1A A43C C66A C71U	-0.275
G6A A70G	-0.194
G1A U2C G6A C27U A43C C46U A70U	-0.125
U2C C66U A69G A70G	-0.0264
G1A U2G G6U C27U C66U C71U	-0.522
G6A A43C C46U C66U A69G C71U	-0.558
U2G G6A A43C C46U C66A A69G A70U C71U	-0.381
G1A G6A C27U C66A A70U	-0.139
G6U C27U A43C C66A A69G A70U C71U	-0.389
G1A U2G A43C	-0.0767
G1A U2G G6U A43C C46U C66A	-0.364
G1A C66U A70U C71U	-0.212
G1A U2G G6A C46U C66U	-0.13
U2G C27U A43C C66U A69G A70G C71U	-0.402
G1A U2C G6A C27U A43C C46U	-0.0401
U2G G6U C27U A43C C66A A69G C71U	-0.445
U2G G6A C27U A43C C66A A69G A70G C71U	-0.366
U2G C27U C66U A69G A70G	-0.288
G1A U2C G6U A43C C46U A70G C71U	-0.359
U2C A43C C66U A70G	-0.0636
G6A C27U A43C A70U	-0.263
C27U C66A A69G A70U C71U	-0.356
G1A C27U C46U A69G A70G C71U	-0.16

Variant	yeast fitness (ln)
G1A G6A C46U C66U A69G A70G C71U	-0.0914
G1A U2G G6U C27U C46U A70U C71U	-0.242
U2G G6A A43C A70G	-0.0939
U2C G6U A43C C66A A70G	-0.0246
G1A G6U C27U A70G	-0.277
U2G C27U A43C C66A A70U C71U	-0.319
U2G C27U A43C C66A A69G C71U	-0.355
U2C G6U A70G C71U	-0.0899
U2G G6A C27U A43C C46U C66U C71U	-0.282
G1A U2C G6U C27U A43C C46U C66U A70G C71U	-0.0871
G1A C27U A70U	-0.112
G1A U2C	-0.00128
G6A C46U A69G A70U C71U	-0.218
G1A U2C G6U C27U C46U A69G A70U	-0.219
C46U C66A A69G A70G	-0.0653
G1A U2C G6A C27U A43C C46U A70U C71U	-0.153
G6U C66A A69G A70U	-0.291
U2C G6U A43C C46U C66U	-0.158
G1A C66U A70U	-0.105
G6U C46U C66A A69G A70U	-0.302
U2G C27U C66U A69G	-0.231
U2G G6U C46U A69G	-0.157
G1A C66U A69G A70G C71U	-0.217
A43C C46U C66A A70G C71U	-0.0713

Variant	yeast fitness (ln)
G1A U2C G6U A43C C46U A69G A70G C71U	-0.124
G6U A43C C46U C66A A69G C71U	-0.548
G1A U2G G6U C46U C66U A69G A70U C71U	-0.441
G1A U2G G6U C27U A43C C66U A70G C71U	-0.346
G1A G6A C27U C46U C66A A70G C71U	-0.269
U2G C66U	-0.0538
G1A U2G G6U C46U C66U A69G C71U	-0.466
U2C G6U A43C C66U A69G C71U	-0.454
G1A G6A C27U C66U A69G A70U	-0.324
G1A C46U C66A A69G A70U C71U	-0.331
G1A U2G A43C C46U C66A A70U C71U	-0.168
U2C A70G	0.00112
U2G G6U A43C C46U C66U A69G A70U	-0.286
U2C G6U A43C A69G A70G C71U	-0.13
G1A U2G G6A C27U C46U A70U	-0.189
G1A U2C C27U C46U C66U A70G	-0.242
G1A U2C C27U C46U C71U	-0.147
U2G G6A A43C C46U C66U A69G A70G	-0.199
U2C G6A C27U C46U C66A A70U	-0.0453
U2G G6A C27U C46U C66U A70U C71U	-0.158
G6A C27U C66A	-0.192
U2C A70G C71U	-0.013
U2C G6A C27U A43C C46U C66U A69G A70U C71U	-0.32
G1A U2C G6A C27U C46U C66U A69G A70U	-0.0756

Variant	yeast fitness (ln)
U2C C27U A43C C46U A69G A70G C71U	-0.0222
G1A G6A C27U A43C	-0.204
G1A U2G G6A C66U A69G A70U C71U	-0.33
U2C G6A C27U C66U A69G A70U C71U	-0.386
U2C G6A A43C	-0.0449
G6A C46U C66U A69G A70U	-0.202
U2C G6A C27U C46U C66U A70U C71U	-0.174
G1A U2C C27U A69G A70G	-0.209
U2C G6A A43C C46U C66A A70G C71U	-0.108
U2G G6A C27U C46U A69G C71U	-0.174
G1A G6A C46U C66U A70G C71U	-0.0284
G6U C27U A43C C46U A69G A70G	-0.339
U2G G6U C27U A43C A69G A70U	-0.315
U2G G6A A43C C46U A69G A70G C71U	-0.226
U2C A43C C66U A69G A70U C71U	-0.605
U2C G6U A69G A70U C71U	-0.231
G6U C27U A43C C66U A70G	-0.407
G1A G6A C66A A70U	-0.0411
G1A U2G C27U A70U	-0.33
U2C G6A C27U C46U C66U A69G A70G C71U	-0.0479
G1A G6U C27U C66U C71U	-0.389
G1A C27U C46U C66U A69G C71U	-0.311
U2G C46U C66U A69G	-0.119

Reference: the RNAGym collection of RNA variant scans (doi:10.1038/s41586-018-0170-7)
